Reference: PubChem BioAssay AID720543 (The Scripps Research Institute Molecular Screening Center, 2013)
Several values for one entry are separate records, joined by “and”; a condition that tells them apart may be missing. Equal values may be shown once. In all, about 370,000 compounds went through this assay and about 2,000 (0.54%) were called active.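 The calls were made as follows: active = inhibition exceeding the mean over every tested compound plus 3 SD (cut at about 30% in these data); inactive = the rest.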 Only a selection was taken, and actives are over-represented in it overall. A structure can be active in one record and inactive in another.

target: (Lyso)-N-acylphosphatidylethanolamine lipase (Mus musculus) (UniProt Q8VD66); test: ABHD4 inhibitors, primary screen, biochemical, fluorescence polarization, mouse (AID 720543); settings: purified mABHD4, FP-Rh probe fluorescence polarization; at 8.92 µM; stronger effect = higher value;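 also: 0% = plate median of compound wells and 100% = S159A mutant with DMSO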
Outline: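 Test system: mABHD4 protein | Buffer or medium: HEPES pH 7.0 buffer, 150 mM NaCl, 0.01% Pluronic F-127 | Probe or stimulus: FP-Rh fluorescent activity-based probe, added after compound pre-incubation | Timing: Pre-incubation 45 min, probe exposure 60 min, at 25 °C | Technique: Fluorescence polarization, excitation 525 nm, emission 598 nm, BODIPY TMR filters | Repeats: Single well per compound (singlicate)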

Chain of (Lyso)-N-acylphosphatidylethanolamine lipase (Mus musculus) (Q8VD66 whole entry, looked up): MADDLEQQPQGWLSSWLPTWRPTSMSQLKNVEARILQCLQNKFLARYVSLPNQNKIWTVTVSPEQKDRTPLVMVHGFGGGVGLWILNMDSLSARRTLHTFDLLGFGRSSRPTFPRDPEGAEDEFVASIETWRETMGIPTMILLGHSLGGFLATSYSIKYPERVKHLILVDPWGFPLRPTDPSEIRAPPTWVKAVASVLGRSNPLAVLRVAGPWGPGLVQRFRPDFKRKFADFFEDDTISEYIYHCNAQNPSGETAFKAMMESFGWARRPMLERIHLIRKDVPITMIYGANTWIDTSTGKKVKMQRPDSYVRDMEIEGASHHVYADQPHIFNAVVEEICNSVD

inhibition, inactive:
CCOC(=O)C1CCN(C(=O)C2(NC(=O)Nc3cccc(F)c3)CCCCC2)CC1 -0.97%
C[C@@H]1CN([C@@H](C)CO)C(=O)c2cccc(NC(=O)Nc3cccc4ccccc34)c2O[C@H]1CN(C)S(=O)(=O)c1ccccc1F -0.79%
Cc1ccccc1CN1CCCCC(NC(=O)Nc2ccccc2F)C1=O (configuration not stated) 3.77%
COC(=O)[C@H](C(C)C)N1CCc2nnn(Cc3ccc(C)cc3)c2-c2ccccc2S1(=O)=O 8.58%
COC(=O)[C@]12C[C@H](CC(=O)NCc3ccccc3)C(=O)N(CCc3ccc(OC)c(OC)c3)C1=C[C@H](C(C)(C)C)O[C@@H]2C 4.6%
C/C=C/C(=O)OCc1csc(CC(=O)Nc2ccccc2C)n1 -5.94%
CS(=O)(=O)N1CCCC(C(=O)Nc2ccccc2C(F)(F)F)C1 (configuration not stated) -11.1%
COc1ccnc(C(=O)N2CCC(Oc3cccnc3)CC2)c1 3.41%
COCCn1c(N)c(NCc2ccccc2)c(=O)[nH]c1=O 7.29%
C#CCCN([C@H](C(=O)OC)C(C)C)S(=O)(=O)c1ccc(F)cc1Br -7.15%
CCCCC(=O)N[C@@H]1CC[C@@]23CCCN2C(=O)CCC[C@H]3[C@H]1C 3.19%
COC(=O)Cc1cc(=O)oc2c(C)c(O)ccc12 -0.82%
CCC(=O)Nc1ccc2c(c1)C(=O)N(C)[C@@H]1CC[C@@H](CC(=O)NCCc3ccccc3)O[C@H]1CO2 -0.19%
CCOC(=O)[C@]12CCCC3=C1N(CCC3)C(=O)[C@@H](CC(=O)NCC13CC4CC(CC(C4)C1)C3)C2 3.95%
COC(=O)C[C@@H]1CC[C@@H]2[C@H](COc3ccc(NC(=O)c4cccc(F)c4)cc3C(=O)N2C)O1 -0.54%
Cc1ccccc1CS(=O)(=O)Cc1ccc(C(=O)Nc2ccc(Cl)cc2)o1 1.54%
COc1ccccc1NC(=O)CCC(=O)OC(C)C(=O)c1ccccc1 (configuration not stated) 4.06%
COc1ccc(Cn2ccc3ccc(-c4ccc5ccn(Cc6ccccc6C)c5c4)cc32)cc1 7.66%
C=CCN(Cc1ccc2c(c1)OCO2)C(C#CC1CC1)C(C)(C)C (configuration not stated) 7.34%
O=C(C1CCN(S(=O)(=O)c2ccc(Br)s2)CC1)N1CCN(c2ccccc2)CC1 1.42%
CN(C)S(=O)(=O)c1cccc(C(=O)N/N=C\c2ccco2)c1 5.39%
Cc1nnsc1C(=O)N/N=C/c1cccc(C(F)(F)F)c1 3.14%
O=C(CSc1nc2ccccc2s1)NN=Cc1ccc(O)cc1O 0.63%
Cc1ccc(S/C(=N\S(=O)(=O)c2ccc(Cl)cc2)c2ccccc2)cc1 7.36%
Cc1nc2cc(C(F)(F)F)ccc2n1CCNc1nc(-c2cc(Cl)c(N)c(Cl)c2)cs1 5.15%
CCc1c(C)nc2c(OC)cccc2c1Cl 0.48%
Cc1cccc(N2CCN(C(=O)c3ccccc3NC(=O)C3CCCCC3C(=O)O)CC2)c1 (configuration not stated) 2.26%
COCCNC(=O)c1cc2c(Br)ccc(Br)c2nc1N -4.62%
Nn1c(SCC(=O)N2c3ccccc3Sc3ccccc32)nnc1-c1n[nH]c2c1CCC2 -15.8%
CC1CCCN(S(=O)(=O)c2ccc(-c3ccc(=O)[nH]n3)o2)C1 (configuration not stated) -2.46%
CCOc1ccc2sc(NS(=O)(=O)c3ccc(N)cc3)nc2c1 16.3%
NC(=O)COc1ccc(/C=N/NC(=O)C2CCCN2S(=O)(=O)c2ccc(Cl)cc2)cc1 (configuration not stated) -2.8%
Cc1ccc(S(=O)(=O)N2CCCC2C(=O)NCc2ccco2)cc1 (configuration not stated) 5.4%
COC(=O)[C@]12C[C@H](CC(=O)NCc3ccccc3)C(=O)N(Cc3ccccc3)C1=C[C@H](COCc1ccccc1)O[C@@H]2C -5.73%
COC(=O)C1CCCCN1C(=O)c1ccc(OC2CCN(C(C)=O)CC2)c(OC)c1 (configuration not stated) -4.35%
O=S1(=O)c2ccc(Br)cc2-n2nncc2CN1Cc1cccc(Cl)c1 -5.52%
CCN(CC(=O)NCc1cccs1)C(=O)c1cccc(S(=O)(=O)Nc2ccccc2OC)c1 -5.42%
Cn1c(SCC(=O)N2CCOCC2)nnc1-c1ccc(NC(=O)c2ccccc2F)cc1 1.97%
O=C(N/N=C/c1ccc(O)c(O)c1)C1c2ccccc2Oc2ccccc21 26.1%
CC(C)CNS(=O)(=O)CC1NCCc2ccccc21 (configuration not stated) 3.38%
O=C(OCC#CCSc1nnc(-c2ccco2)o1)c1ccc(F)cc1 -9.72%
CC1(C)OC(=O)C2=C(C[C@@H](C3CC3)O[C@H]2CCc2cccc(Cl)c2)O1 -7.3%
CC(=O)Nc1ccc(S(=O)(=O)NC(C)C(=O)OCC(=O)NC2CCCC2)cc1 (configuration not stated) -2.25%
CC(C)(C)c1ccc(S(=O)(=O)NCC2CCN(C(=O)C(=O)c3cc4ccccc4o3)CC2)cc1 -26.4%
Cc1ccccc1NC(=O)C1CCN(c2ncccn2)CC1 -7.6%

inhibition, active:
COc1cccc(/C=N/Nc2ccc(S(=O)(=O)Nc3ccccc3C(=O)O)cc2[N+](=O)[O-])c1O 70.3%
Cc1cccc(N2CCN(c3ccc(NC(=O)/C=C\C(=O)O)cc3)CC2)c1 38.7%
CCOc1[nH]n(-c2ccc(Cl)cc2)c(=O)c1C=Nc1ccc(O)cc1 37.3%
CCc1ccc(-c2nn(-c3ccccc3)cc2CSC(=N)N)cc1 52.2%
Cc1c(CC(=O)N2CCN(C(=O)C3COc4ccccc4O3)CC2)c(=O)oc2c(O)c(O)ccc12 (configuration not stated) 31.1%
O=c1[nH]n(-c2ccc([N+](=O)[O-])cc2)c(=O)c2ccccc12 59.3%
O=C(O)c1cc([N+](=O)[O-])c(Nc2cccc3ccccc23)c([N+](=O)[O-])c1 35.4%
O=c1[nH]c2ccccc2n2c(-c3ccccc3)nnc12 43.1%
CC(C)COC(=O)n1c(=O)oc2ccc(S(=O)(=O)N3CCCCC3)cc21 42.3%
CNC(=S)NNC(=O)c1oc2nc(-c3ccccc3)cc(-c3ccco3)c2c1N 37.3%
Clc1ccc(C2=CSC3=Nc4cccc5cccc(c45)N23)cc1 38.4%

inhibition, 9.75% (inactive) and 31.2% (active):
CCN1C(=O)/C(=C2/Sc3ccccc3N2CCCS(=O)(=O)O)SC1=S
